Measurements pooled from the literature.
Protocols differ between the studies behind these lines.
ABL1 M351T phosphorylated: Tyrosine-protein kinase ABL1, phosphorylated (ABL1, Homo sapiens, UniProt P00519, M351T)
ABL1 non-phosphorylated: Tyrosine-protein kinase ABL1, non-phosphorylated (ABL1, Homo sapiens, UniProt P00519)
ABL1 Y253F phosphorylated: Tyrosine-protein kinase ABL1, phosphorylated (ABL1, Homo sapiens, UniProt P00519, Y253F)
ABL1 phosphorylated: Tyrosine-protein kinase ABL1, phosphorylated (ABL1, Homo sapiens, UniProt P00519)
ABL1 T315I phosphorylated: Tyrosine-protein kinase ABL1, phosphorylated (ABL1, Homo sapiens, UniProt P00519, T315I)
ABL1 T315I non-phosphorylated: Tyrosine-protein kinase ABL1, non-phosphorylated (ABL1, Homo sapiens, UniProt P00519, T315I)
ABL1 F317I phosphorylated: Tyrosine-protein kinase ABL1, phosphorylated (ABL1, Homo sapiens, UniProt P00519, F317I)
ABL1 M351T: Tyrosine-protein kinase ABL1 (ABL1, Homo sapiens, UniProt P00519, M351T)
ABL1 F317L phosphorylated: Tyrosine-protein kinase ABL1, phosphorylated (ABL1, Homo sapiens, UniProt P00519, F317L)

`O=C(NCCCN1CCOCC1)c1ccc(Nc2ncc(Cl)c(-c3ccc(Cl)s3)n2)cc1` has a remaining binding of 27% (ABL1 M351T phosphorylated; binding; competition with immobilised ligand; 1 µM).
`C[C@@H](c1ccc(-n2cnc3c(N)ncnc32)cc1)N1CCc2nn(C)c(Cc3ccccc3)c2C1=O` gave a remaining binding of 15% (ABL1 non-phosphorylated; binding; competition with immobilised ligand; 0.1 µM).
With `CN(C(=O)c1ccccc1)c1cc(N(C)c2ccc3c(c2)CCc2ccc(C(=O)NCCN4CCOCC4)cc2C3=O)ccc1F` the remaining binding was 100% (Tyrosine-protein kinase ABL1, phosphorylated (ABL1, Homo sapiens, UniProt P00519, H396P); cell-free assay; competition with immobilised ligand; 1 µM).
`O=C(c1ccc(Nc2ncc(Cl)c(-c3cc4ccccc4s3)n2)cc1)N1CCC(N2CCCC2)CC1` has a remaining binding of 8% (ABL1 Y253F phosphorylated; binding; competition with immobilised ligand; 1 µM).
The remaining binding of `O=C(NCC1CCOCC1)c1n[nH]cc1NC(=O)c1c(F)cccc1F` is reported as 88% (Tyrosine-protein kinase ABL1, non-phosphorylated (ABL1, Homo sapiens, UniProt P00519, F317L); binding; competition with immobilised ligand; 1 µM).
For `Nc1ncc2c(n1)-c1c([nH]c3ccc(C#CC4CC4)cc13)CCCC2`, the remaining binding was 100% (ABL1 phosphorylated; binding; competition with immobilised ligand; 1 µM).
`O=C(Nc1c[nH]nc1C(=O)NC1CCNCC1)c1cc(F)cc(F)c1` has a remaining binding of 98% (ABL1 T315I phosphorylated; binding; competition with immobilised ligand; 1 µM).
`COc1ncc2cc3ccccc3nc2c1C#N` gave a remaining binding of 100% (ABL1 non-phosphorylated; cell-free assay; competition with immobilised ligand; 5 µM).
For `CCCOc1ccc([C@@H]2[C@@H](C(=O)O)[C@H](c3ccc4c(c3)OCO4)CN2CC(=O)Nc2c(CC)cccc2CC)cc1`, the remaining binding was 83% (ABL1 T315I non-phosphorylated; cell-free assay; competition with immobilised ligand; 1 µM).
`CN(CCCC(F)(F)F)c1nccc(-c2cnn3ncccc23)n1` has a remaining binding of 95% (Tyrosine-protein kinase ABL1 (ABL1, Homo sapiens, UniProt P00519, H396P); binding; 1 µM).
`O=C(c1ccc(Nc2nccc(-c3cc4ccccc4s3)n2)cc1)N1CCC(N2CCCC2)CC1` has a remaining binding of 99% (ABL1 F317I phosphorylated; binding; competition with immobilised ligand; 1 µM).
`CNC(=O)[C@@H]1CC[C@@H](n2c(-c3ccc4cnccc4c3)nc3ccc(C(=O)NCc4cccc(C(N)=O)c4)cc32)C1` has a remaining binding of 100% (ABL1 T315I phosphorylated; binding; competition with immobilised ligand; 1 µM).
`C[C@@H]1CCN(c2nccc(-c3cnn4ncccc34)n2)C1` has a remaining binding of 81% (ABL1 non-phosphorylated; binding; 1 µM).
For `CCCCN(CCCC)C(=O)CN1C[C@H](c2cc(OC)c3c(c2)OCO3)[C@@H](C(=O)O)[C@@H]1CC(C)(C)CCC`, the remaining binding was 98.5% (Tyrosine-protein kinase ABL1, non-phosphorylated (ABL1, Homo sapiens, UniProt P00519, F317I); binding; competition with immobilised ligand; 1 µM).
For `F[C@@H]1CCN(c2nccc(-c3cnn4ncccc34)n2)C1`, the remaining binding was 100% (Tyrosine-protein kinase ABL1 (ABL1, Homo sapiens, UniProt P00519, T315I); binding; 1 µM).
With `COc1cnc(Nc2cccc(S(N)(=O)=O)c2)nc1N1CCN(c2ccccc2)C(=O)C1` the remaining binding was 77% (ABL1 T315I phosphorylated; binding; competition with immobilised ligand; 1 µM).
`O=C(NCCCN1CCOCC1)c1ccc(Nc2nccc(-c3cc4ccccc4s3)n2)cc1` has a remaining binding of 41% (ABL1 T315I phosphorylated; binding; competition with immobilised ligand; 1 µM).
`CC(=O)N1CCC(c2ccc(C(=O)NC(=N)N)cc2C(F)(F)F)CC1` gave a remaining binding of 95% (ABL1 T315I phosphorylated; cell-free assay; competition with immobilised ligand; 1 µM).
The remaining binding of `c1cnn2ncc(-c3ccnc(N4CCC45COC5)n3)c2c1` is reported as 63% (Tyrosine-protein kinase ABL1 (ABL1, Homo sapiens, UniProt P00519, E255K); binding; 1 µM).
For `CCN1CCN(Cc2ccc(C(=O)Nc3ccc(C)c(Oc4ccc5c(c4)CC(=O)N5)c3)cc2C(F)(F)F)CC1`, the remaining binding was 16% (ABL1 T315I non-phosphorylated; binding; competition with immobilised ligand; 1 µM).
With `CN(C)c1nccc(-c2cnc3ncccn23)n1` the remaining binding was 78% (ABL1 M351T; binding; 1 µM).
The remaining binding of `c1cncc(-c2cccc(Nc3nccc(NC4CCCCC4)n3)c2)c1` is reported as 61% (ABL1 F317L phosphorylated; binding; competition with immobilised ligand; 10 µM).
For `N[C@@H]1CCN(c2nccc(-c3cnn4ncccc34)n2)C1`, the remaining binding was 100% (ABL1 M351T; binding; 1 µM).
`CO[C@H]1CC[C@H](CNc2ccc(S(=O)(=O)NC(=O)c3ccc(N4CCN(CC5=C(c6ccc(Cl)cc6)CC(C)(C)CC5)CC4)cc3Oc3cnc4[nH]ccc4c3)cc2[N+](=O)[O-])CC1` gave a remaining binding of 83% (ABL1 F317L phosphorylated; cell-free assay; competition with immobilised ligand; 1 µM).
`CC(C)(C)c1ccc(-c2nc(CBr)nn2-c2cccc(O)c2)cc1` gave a remaining binding of 82% (ABL1 T315I phosphorylated; cell-free assay; competition with immobilised ligand; 10 µM).
For `C[C@@H]1CN(c2cc(-c3n[nH]c4ccc(OC5(C)CC5)cc34)ncn2)C[C@H](C)O1`, the remaining binding was 66% (ABL1 Y253F phosphorylated; cell-free assay; competition with immobilised ligand; 0.1 µM).
`CC1CCCN1c1nccc(-c2cnn3ncccc23)n1` (stereo not shown) gave a remaining binding of 96% (ABL1 phosphorylated; binding; 1 µM).
`O=C(O)[C@H]1[C@H](Cn2nnc3ccccc3c2=O)CC[C@@H]1C(=O)c1ccc(OCCC2CCOCC2)cc1` gave a remaining binding of 100% (ABL1 F317I phosphorylated; binding; 1 µM).
`C=CC(=O)N1CCC(C(=O)NCC(=O)N2CCN(c3nc(-c4cnc(N)nc4C(F)F)nc(N4CCOCC4)n3)CC2)CC1` has a remaining binding of 94% (Tyrosine-protein kinase ABL1, non-phosphorylated (ABL1, Homo sapiens, UniProt P00519, Q252H); binding; competition with immobilised ligand; 1 µM).
`O=C(c1ccc(Nc2ncc(Cl)c(-c3ccc(Cl)s3)n2)cc1)N1CCC(N2CCCC2)CC1` gave a remaining binding of 1.1% (ABL1 T315I phosphorylated; binding; competition with immobilised ligand; 1 µM).
The remaining binding of `COc1cnc(Nc2cccc(S(N)(=O)=O)c2)nc1N1CCN(c2ccccc2)CC1` is reported as 84% (Tyrosine-protein kinase ABL1, phosphorylated (ABL1, Homo sapiens, UniProt P00519, E255K); binding; competition with immobilised ligand; 1 µM).
`Cc1cnc(Nc2ccc(C(=O)N3CCC(N4CCCC4)CC3)cc2)nc1-c1cc2ccccc2s1` has a remaining binding of 57% (ABL1 F317I phosphorylated; binding; competition with immobilised ligand; 1 µM).
`O=C(NCc1ncc(C(F)(F)F)cc1Cl)c1ccc2c(c1)C1(CCS(=O)(=O)CC1)[C@@H](C1CC1)N2S(=O)(=O)c1ccc(F)cc1` gave a remaining binding of 94% (ABL1 M351T phosphorylated; cell-free assay; competition with immobilised ligand; 1 µM).
For `CN(C)c1nccc(-c2cnn3ncccc23)n1`, the remaining binding was 100% (ABL1 M351T; binding; 1 µM).
